Measurements from article PMC3880025 (ACS nano, 2013).

Columns and labels:
Hela cells = test: Cellular viability after exposure to QD-peptide conjugates; format: cell-based, human; settings: exposure to 100 nM of 75 peptide/QD
[1] = test system: Primary human dermal fibroblasts; test: as above; format: cell-based; settings: exposure to 100 nM of 75 peptide/QD
[2] = test system: Primary human dermal fibroblasts; test: Semi-quantitative imaging assay of QD uptake and endosomal escape; format: cell-based
Outline: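 Peptides were self-assembled onto 550 nm CdSe/ZnS QDs in DMEM with 25 mM HEPES at 25°C for 20–30 min (QDs typically 80–150 nM final). Cells on fibronectin-coated coverglass were exposed for 2 h at 37°C with Tf-Cy5 (50 µg/mL) to mark endosomes, then washed, cultured 48 h, fixed in 3.7% paraformaldehyde and DAPI-stained. Individual cells were imaged and classed for QD uptake (none/low/moderate/high) and endosomal escape.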

cultured cells = settings: preliminary screening of QD cellular delivery; cited from earlier work
HEK 293 cells = test: Cellular viability after exposure to QD-peptide conjugates; format: cell-based, human; settings: exposure to 100 nM of 75 peptide/QD
COS-1 cells [3] = test: Semi-quantitative imaging assay of QD uptake and endosomal escape; format: cell-based, African Green Monkey
PC12 cells = test: Cellular viability after exposure to QD-peptide conjugates; format: cell-based, rat; settings: exposure to 100 nM of 75 peptide/QD
A549 cells = test: as above; format: cell-based, human; settings: exposure to 100 nM of 75 peptide/QD
COS-1 cells [4] = test: as above; format: cell-based, African Green Monkey

WG•(Dap^Pal)•VKIKK•P9•GG•H6 [JB577]
Cellular viability (%) (Hela cells): 98 ±1% | Cellular viability (%) [1]: 92 ±6% | Overall uptake/escape: QD uptake class ([2]; first word of the cell): high (high (>60% uptake)) | Overall uptake/escape: endosomal escape class ([2]; second word of the cell): moderate (moderate (30–70%)) | Time after delivery at which cytosolic release peaked (cultured cells): ~ 48 h | Time of endocytic uptake of QDs (cultured cells): 1 to 2 h | Cellular viability (%) (HEK 293 cells): 87 ±5% | % Escape in cells with uptake (COS-1 cells [3]; 100 nM 550 nm QDs, 75 peptides/QD, 2 h incubation, 48 h culture): ~ 77% | Endosomal escape / intracellular localization of QDs, result in words (COS-1 cells [3]; QD-peptide conjugates, SAR comparison with JB577): well-dispersed throughout the cytosol | Overall uptake/escape: QD uptake class (COS-1 cells [3]; first word of the cell, 100 nM QDs, 75 peptides/QD, 48 h culture): high/high (high (>60% uptake)) | Cellular viability (%) (PC12 cells): 97 ±10% | Cellular viability (%) (A549 cells): 96 ±3% | Cellular viability, continuous 48 h exposure, peptide alone (COS-1 cells [4]; continuous 48 h exposure to peptide alone): 87±7% | Cellular viability, continuous 48 h exposure, QD conjugates (COS-1 cells [4]; continuous 48 h exposure to peptide-QD conjugates): 97±6% | Cellular viability (%) (COS-1 cells [4]; exposure to 100 nM of 75 peptide/QD): 98 ±4%
